Assays:
[1] = Inhibition of HIV1 reverse transcriptase 41L/69S-SG/210W/215Y mutant in presence of 5 mM ATP by heteropolymeric DNA polymerase assay; parameters: species or system Human immunodeficiency virus 1
How it was run: (§1)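 Heteropolymeric DNA polymerase assay with ATP added at 5 mM. Purified HIV-1 RT at 30–100 pM acts on a plate-bound DNA primer with a 5′-A12-(GTCA)5-3′ template. dATP, dGTP, dCTP and BrdUTP at 1.0 μM each. Incubation 180 min at 33°C. BrdUMP incorporation read via anti-BrdU-AP at 405 nm after NaOH dehybridization. IC50 from seven inhibitor concentrations, at least two experiments in duplicate.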

[2] = Inhibition of HIV1 reverse transcriptase wild type HXB2(a) in presence of 5 mM ATP by heteropolymeric DNA polymerase assay; parameters: species or system Human immunodeficiency virus 1
How it was run: (§2)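 Heteropolymeric DNA assay with 5 mM ATP added: immobilized 18-mer primer, 5′-A12-(GTCA)5 50-mer template, dATP/dGTP/dCTP/BrdUTP at 1.0 μM each, HEPES 50 mM pH 7.3, MgCl2 10 mM. RT 30–100 pM, incubated at 33°C for 180 min. NaOH strand separation, then anti-BrdU-AP detection at 405 nm. IC50 fitted from seven inhibitor concentrations; two to four runs in duplicate.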

[3] = Inhibition of HIV1 reverse transcriptase 75I/77L/116Y/151M/184V mutant in presence of 5 mM ATP by heteropolymeric DNA polymerase assay; parameters: species or system Human immunodeficiency virus 1; how it was run: as §1
[4] = Inhibition of HIV1 reverse transcriptase wild type HXB2(b) in presence of 5 mM ATP by heteropolymeric DNA polymerase assay; parameters: species or system Human immunodeficiency virus 1; how it was run: as §2
[5] = Inhibition of HIV1 reverse transcriptase wild type HXB2(a) in presence of 5'-A12-(GTCA)5-3' by heteropolymeric DNA polymerase assay; parameters: species or system Human immunodeficiency virus 1
How it was run: (§3)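 Heteropolymeric DNA assay containing 5 mM ATP on the 5′-A12-(GTCA)5 template, with each dNTP (BrdUTP in place of TTP) at 1 μM or, in the modified version, 20 μM. HEPES 50 mM pH 7.3, MgCl2 10 mM, 33°C for 180 min, then NaOH step and anti-BrdU-AP readout at 405 nm. Mean IC50 from at least two runs in duplicate.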

[6] = Inhibition of HIV1 reverse transcriptase 41L/67N/70R/210W/215Y mutant in presence of 20 uM dNTP by heteropolymeric DNA polymerase assay; parameters: species or system Human immunodeficiency virus 1
How it was run: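 DNA polymerase assay with 5 mM ATP and purified HIV-1 RT (HXB2 background) on a plate-bound primer with a 5′-A12-(GTCA)5-3′ template. Each dNTP (dATP, dGTP, dCTP, BrdUTP) is set at either 1 μM or 20 μM. Incubation 180 min at 33°C, anti-BrdU-AP readout at 405 nm. IC50 from at least two experiments in duplicate. Fold change is relative to wild-type RT at the same dNTP level.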

[7] = Inhibition of HIV1 reverse transcriptase 41L/69S-SG/210W/215Y mutant in presence of 5'-A12-(GTCA)5-3' by heteropolymeric DNA polymerase assay
[8] = biological target: T1, Human immunodeficiency virus type 1 reverse transcriptase (Human immunodeficiency virus 1, UniProt Q72547); test: Inhibition of HIV1 LAI reverse transcriptase wild type in presence of 5 mM ATP by heteropolymeric DNA polymerase assay; how it was run: as §2
[9] = Inhibition of HIV1 pNL4-3 reverse transcriptase 115F mutant by heteropolymeric DNA polymerase assay; parameters: species or system Human immunodeficiency virus 1
How it was run: (§4)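 Purified p66/p51 HIV-1 RT, or p66 homodimer for 65R, at 30–100 pM (about 1.5–4.5 mU/well). Plate-bound 18-mer DNA primer on a 50-base 5′-A12-(GTCA)5-3′ DNA template. dATP, dGTP, dCTP and BrdUTP at 1.0 μM each, no ATP. Buffer: HEPES 50 mM pH 7.3, 10 mM MgCl2. Incubation 180 min at 33°C, NaOH dehybridization, anti-BrdU-AP tracer, A405. IC50 from seven inhibitor concentrations, at least two experiments in duplicate.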

[10] = Inhibition of HIV1 reverse transcriptase 184V mutant in presence of 5 mM ATP by heteropolymeric DNA polymerase assay; parameters: species or system Human immunodeficiency virus 1; how it was run: as §1
[11] = Inhibition of HIV1 reverse transcriptase 184V mutant by heteropolymeric DNA polymerase assay; parameters: species or system Human immunodeficiency virus 1; how it was run: as §4
[12] = Inhibition of HIV1 reverse transcriptase 41L/67N/70R/184V/210W/215Y mutant in presence of 5 mM ATP by heteropolymeric DNA polymerase assay; parameters: species or system Human immunodeficiency virus 1; how it was run: as §1
[13] = biological target: T1, Human immunodeficiency virus type 1 reverse transcriptase; test: Inhibition of HIV1 LAI reverse transcriptase wild type LAI by heteropolymeric DNA polymerase assay
How it was run: (§5)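 Heteropolymeric assay without ATP: plate-bound 18-mer DNA primer (~110 nM) with 50-mer 5′-A12-(GTCA)5 template (190 nM). dATP, dGTP, dCTP and BrdUTP at 1.0 μM each, in HEPES 50 mM pH 7.3, MgCl2 10 mM. RT 30–100 pM, 33°C for 180 min, then NaOH dehybridization and anti-BrdU-AP tracer read at 405 nm. IC50 from seven triphosphate concentrations; two to four runs in duplicate.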

[14] = Inhibition of HIV1 reverse transcriptase 41L/69S-SG/210W/215Y mutant by heteropolymeric DNA polymerase assay; parameters: species or system Human immunodeficiency virus 1; how it was run: as §4
[15] = Inhibition of HIV1 reverse transcriptase 75I/77L/116Y/151M mutant in presence of 5 mM ATP by heteropolymeric DNA polymerase assay; parameters: species or system Human immunodeficiency virus 1; how it was run: as §1
[16] = Inhibition of HIV1 HXB2 reverse transcriptase 41L/67N/70R/215Y/219Q mutant in presence of 5 mM ATP by heteropolymeric DNA polymerase assay
[17] = Inhibition of HIV1 reverse transcriptase wild type HXB2(a) in presence of 1 uM dNTP by heteropolymeric DNA polymerase assay; parameters: species or system Human immunodeficiency virus 1; how it was run: as §3
[18] = biological target: T1, Human immunodeficiency virus type 1 reverse transcriptase; test: Inhibition of HIV1 pNL4-3 reverse transcriptase wild type pNL4-3 in presence of 5 mM ATP by heteropolymeric DNA polymerase assay; how it was run: as §2
[19] = Inhibition of HIV1 pNL4-3 reverse transcriptase 115F mutant in presence of 5 mM ATP by heteropolymeric DNA polymerase assay; parameters: species or system Human immunodeficiency virus 1; how it was run: as §1
[20] = Inhibition of HIV1 LAI reverse transcriptase 65R mutant in presence of 5 mM ATP by heteropolymeric DNA polymerase assay; parameters: species or system Human immunodeficiency virus 1; how it was run: as §1
[21] = Inhibition of HIV1 reverse transcriptase 75I/77L/116Y/151M/184V mutant by heteropolymeric DNA polymerase assay; parameters: species or system Human immunodeficiency virus 1; how it was run: as §4
[22] = biological target: T1, Human immunodeficiency virus type 1 reverse transcriptase; test: Inhibition of HIV1 pNL4-3 reverse transcriptase wild type pNL4-3 by heteropolymeric DNA polymerase assay; how it was run: as §5
[23] = Inhibition of HIV1 reverse transcriptase 75I/77L/116Y/151M mutant by heteropolymeric DNA polymerase assay; parameters: species or system Human immunodeficiency virus 1; how it was run: as §4

Structure (SMILES)	IC50 [1]	IC50 [2]	IC50 [3]	IC50 [4]	IC50 [5]	IC50 [6]	IC50 [7]	IC50 [8]	IC50 [9]	IC50 [10]	IC50 [11]	IC50 [12]	IC50 [13]	IC50 [14]	IC50 [15]	IC50 [16]	IC50 [17]	IC50 [18]	IC50 [19]	IC50 [20]	other results
C[C@H](Cn1cnc2c(N)ncnc21)OCP(=O)(O)OP(=O)(O)OP(=O)(O)O	24000 nM	3300 nM	4600 nM	3200 nM	3300 nM	49000 nM	24000 nM	1300 nM	1100 nM	2300 nM	2200 nM	5900 nM	550 nM	3700 nM	11000 nM	10500 nM	3300 nM	4000 nM	3700 nM	21000 nM	IC50 [21]: 2900 nM; IC50 [22]: 1200 nM; IC50 [23]: 8000 nM
Cc1cn([C@H]2CO[C@@H](COP(=O)(O)OP(=O)(O)OP(=O)(O)O)O2)c(=O)[nH]c1=O	1600 nM	380 nM	15000 nM	380 nM	380 nM	2400 nM	1600 nM	190 nM	80 nM	500 nM	180 nM	700 nM	110 nM	110 nM	6100 nM	840 nM	380 nM	300 nM	200 nM	750 nM	IC50 [21]: 7100 nM; IC50 [22]: 100 nM; IC50 [23]: 2100 nM
Cc1cn([C@H]2C[C@H](N=[N+]=[N-])[C@@H](COP(=O)(O)OP(=O)(O)OP(=O)(O)O)O2)c(=O)[nH]c1=O [ZIDOVUDINE TRIPHOSPHATE]	4400 nM	460 nM	22000 nM	480 nM	460 nM	16000 nM	4400 nM	300 nM	130 nM	520 nM	250 nM	900 nM	80 nM	160 nM	9000 nM	2500 nM	460 nM	420 nM	550 nM	610 nM	IC50 [21]: 10600 nM; IC50 [22]: 130 nM; IC50 [23]: 5100 nM

From ChEMBL document CHEMBL1143844, “Biochemical studies on the mechanism of human immunodeficiency virus type 1 reverse transcriptase resistance to 1-(beta-D-dioxolane)thymine triphosphate” (Antimicrob Agents Chemother, 2007)
